ChEMBL document CHEMBL1139834, “Synthesis and structure-activity relationships of new benzodioxinic lactones as potential anticancer drugs” (J Med Chem, 2007)
Calls of active or inactive are those of the source. The calls are words filed in the database; no cut-off is given here.

Tests used:
Type in all cases: functional
L1210 [1] = test: Cell cycle arrest in mouse L1210 cell line by accumulation at G2/M phase at 5 uM after 24 hrs
Outline: (§1)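 L1210 cells in RPMI 1640 with 2 mM L-glutamine, penicillin, streptomycin and 20% heat-inactivated horse serum, 5% CO2, 37 °C, exposed to several drug concentrations. Cells fixed in 70% ethanol, washed, stained 30 min at room temperature with propidium iodide plus RNAse in PBS, then flow cytometry. Read-out is percentage of cells in each cycle phase after 24 h exposure.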

HCC 2998 = test: Antitumor activity against human HCC2998 cell line; details: read-out: LC50 (the source's name)
Outline: (§2)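 Human tumour cell line panel. GI50 is the concentration giving 50% growth inhibition, averaged over at least two determinations. LC50 is the concentration killing 50% of cells in a […] assay.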

SNB-19 = test: Antitumor activity against human SNB19 cell line; outline: as §2
M14 = test: Antitumor activity against human M14 cell line; outline: as §2
L1210 [2] = test: Cell cycle arrest in mouse L1210 cell line by accumulation at 8N phase at 5 uM after 24 hrs; outline: as §1
[3] = Effect on DNA sequence recognition assessed by DNase I footprinting assay
SR = test: Antitumor activity against human SR cell line
Outline: (§3)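 Human tumour cell lines from a selected panel. GI50 is the concentration giving 50% growth inhibition, averaged from at least two determinations. LC50 is the concentration killing 50% of cells in a […] assay.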

A549 = test: Antitumor activity against human A549 cell line; outline: as §2
HOP-62 = test: Antitumor activity against human HOP62 cell line; outline: as §2
HOP-92 = test: Antitumor activity against human HOP92 cell line; outline: as §2
NCI-H23 = test: Antitumor activity against human NCI-H23 cell line; outline: as §2
786-0 = test: Antitumor activity against human 7860 cell line; outline: as §2
RXF 393 = test: Antitumor activity against human RXF393 cell line; outline: as §2
TK-10 = test: Antitumor activity against human TK10 cell line; outline: as §3
BT-549 = test: Antitumor activity against human BT549 cell line; outline: as §2
[4] = read-out: LC50 (the source's name)

Structure (SMILES): CCCCc1c2c(c(C)c3c1C(=O)OC3)Oc1ccccc1O2
- Activity (L1210 [1]): 67%
- CC50 (HCC 2998): 40 µM
- GI50 (SNB-19): 589 nM
- CC50 (SNB-19; [4]): 100 µM
- GI50 (M14): 603 nM
- CC50 (M14; [4]): 100 µM
- Activity (L1210 [2]): 67%
- Activity [3]: inactive
- GI50 (SR): 132 nM
- CC50 (SR; [4]): 100 µM
- GI50 (A549): 603 nM
- CC50 (A549; [4]): 70 µM
- GI50 (HOP-62): 1450 nM
- CC50 (HOP-62; [4]): 100 µM
- GI50 (HOP-92): 5.75 µM
- CC50 (HOP-92; [4]): 100 µM
- GI50 (NCI-H23): 2630 nM
- CC50 (NCI-H23; [4]): 100 µM
- GI50 (786-0): 562 nM
- CC50 (786-0; [4]): 50 µM
- GI50 (RXF 393): 977 nM
- CC50 (RXF 393; [4]): 100 µM
- GI50 (TK-10): 1510 nM
- CC50 (TK-10; [4]): 100 µM
- GI50 (BT-549): 21.4 µM
- CC50 (BT-549; [4]): 100 µM
